Source: ChEMBL document CHEMBL3804761, “Synthesis of a stable and orally bioavailable englerin analogue” (Bioorg Med Chem Lett, 2016)

Assays:
Format in all cases: functional
A498 = assay: Growth inhibition of human A498 cells assessed as cell growth at 10 uM incubated for 48 hrs by sulforhodamine B assay relative to control; conditions: A498, 48 h, read-out: Activity
SR = assay: Growth inhibition of human SR cells assessed as cell growth at 10 uM incubated for 48 hrs by sulforhodamine B assay relative to control; conditions: read-out: Activity
In short: (§1)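 Run in the standard NCI 60-cell-line screen. Cells were exposed to drug for two days, and the read-out was sulforhodamine B staining. Compound was tested at a single final concentration of 10 µM in every line, and results are reported as growth percent.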

[1] = Growth inhibition of human UACC257 cells assessed as cell growth at 10 uM incubated for 48 hrs by sulforhodamine B assay relative to control; conditions: UACC-257, 48 h, read-out: Activity
In short: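 NCI 60-cell line standard protocol, one-dose screen: single final concentration 10 µM, 2-day drug exposure, sulforhodamine B (SRB) endpoint; read-out is growth percent relative to untreated control.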

[2] = Growth inhibition of human HL-60(TB) cells incubated for 48 hrs by sulforhodamine B assay; conditions: HL-60, 48 h
In short: (§2)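 NCI 60-cell-line panel, standard protocol. Cells exposed to compound for two days, growth read by sulforhodamine B staining. Tested at five 10-fold dilutions, top concentration 100 µM, to give dose-response curves.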

[3] = Growth inhibition of human RXF393 cells assessed as cell growth at 10 uM incubated for 48 hrs by sulforhodamine B assay relative to control; conditions: RXF 393, 48 h, read-out: Activity; in short: as §1
[4] = Growth inhibition of human BT549 cells incubated for 48 hrs by sulforhodamine B assay; conditions: BT-549, 48 h; in short: as §2
SK-MEL-2 = assay: Growth inhibition of human SK-MEL-2 cells assessed as cell growth at 10 uM incubated for 48 hrs by sulforhodamine B assay relative to control; conditions: SK-MEL-2, 48 h, read-out: Activity; in short: as §1
[5] = Growth inhibition of human OVCAR8 cells assessed as cell growth at 10 uM incubated for 48 hrs by sulforhodamine B assay relative to control; conditions: OVCAR-8, 48 h, read-out: Activity; in short: as §1
[6] = Growth inhibition of human BT549 cells assessed as cell growth at 10 uM incubated for 48 hrs by sulforhodamine B assay relative to control; conditions: BT-549, 48 h, read-out: Activity; in short: as §1
[7] = Growth inhibition of human HOP92 cells assessed as cell growth at 10 uM incubated for 48 hrs by sulforhodamine B assay relative to control; conditions: HOP-92, 48 h, read-out: Activity
In short: (§3)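 Single-dose screen in the NCI 60-cell-line panel at one final concentration of 10 µM. Two-day drug exposure with a sulforhodamine B endpoint. Values are growth percent for each cell line.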

786-0 = assay: Growth inhibition of human 786-0 cells incubated for 48 hrs by sulforhodamine B assay; conditions: 786-0, 48 h; in short: as §2
HT-29 [8] = assay: Growth inhibition of human HT-29 cells assessed as cell growth at 10 uM incubated for 48 hrs by sulforhodamine B assay relative to control; conditions: HT-29, 48 h, read-out: Activity; in short: as §1
HT-29 [9] = assay: Growth inhibition of human HT-29 cells incubated for 48 hrs by sulforhodamine B assay; conditions: HT-29, 48 h; in short: as §2
NCI/ADR-RES = assay: Growth inhibition of human NCI/ADR-RES cells assessed as cell growth at 10 uM incubated for 48 hrs by sulforhodamine B assay relative to control; conditions: read-out: Activity; in short: as §1
ACHN [10] = assay: Growth inhibition of human ACHN cells incubated for 48 hrs by sulforhodamine B assay; in short: as §2
A549 = assay: Growth inhibition of human A549/ATCC cells incubated for 48 hrs by sulforhodamine B assay; conditions: A549, 48 h; in short: as §2
[11] = Growth inhibition of human Caki1 cells incubated for 48 hrs by sulforhodamine B assay; conditions: CAKI-1, 48 h; in short: as §2
[12] = Growth inhibition of human COLO205 cells incubated for 48 hrs by sulforhodamine B assay; conditions: COLO 205, 48 h; in short: as §2
MDA-MB-468 = assay: Growth inhibition of human MDA-MB-468 cells assessed as cell growth at 10 uM incubated for 48 hrs by sulforhodamine B assay relative to control; conditions: MDA-MB-468, 48 h, read-out: Activity; in short: as §1
[13] = Growth inhibition of human HCC2998 cells incubated for 48 hrs by sulforhodamine B assay; conditions: HCC 2998, 48 h; in short: as §2
[14] = Growth inhibition of human COLO205 cells assessed as cell growth at 10 uM incubated for 48 hrs by sulforhodamine B assay relative to control; conditions: COLO 205, 48 h, read-out: Activity; in short: as §1
KM12 = assay: Growth inhibition of human KM12 cells incubated for 48 hrs by sulforhodamine B assay; conditions: KM12, 48 h; in short: as §2
[15] = Growth inhibition of human HOP62 cells assessed as cell growth at 10 uM incubated for 48 hrs by sulforhodamine B assay relative to control; conditions: HOP-62, 48 h, read-out: Activity; in short: as §1
K562 = assay: Growth inhibition of human K562 cells assessed as cell growth at 10 uM incubated for 48 hrs by sulforhodamine B assay relative to control; conditions: K562, 48 h, read-out: Activity; in short: as §1
[16] = Growth inhibition of human HL-60(TB) cells assessed as cell growth at 10 uM incubated for 48 hrs by sulforhodamine B assay relative to control; conditions: HL-60, 48 h, read-out: Activity; in short: as §3
ACHN [17] = assay: Growth inhibition of human ACHN cells assessed as cell growth at 10 uM incubated for 48 hrs by sulforhodamine B assay relative to control; conditions: read-out: Activity; in short: as §1
NCI-H460 = assay: Growth inhibition of human NCI-H460 cells incubated for 48 hrs by sulforhodamine B assay; conditions: NCI-H460, 48 h; in short: as §2
[18] = Growth inhibition of human DU145 cells assessed as cell growth at 10 uM incubated for 48 hrs by sulforhodamine B assay relative to control; conditions: DU-145, 48 h, read-out: Activity; in short: as §1
[19] = Growth inhibition of human HCC2998 cells assessed as cell growth at 10 uM incubated for 48 hrs by sulforhodamine B assay relative to control; conditions: HCC 2998, 48 h, read-out: Activity; in short: as §3
[20] = Growth inhibition of human LOXIMVI cells assessed as cell growth at 10 uM incubated for 48 hrs by sulforhodamine B assay relative to control; conditions: LOX IMVI, read-out: Activity; in short: as §3
[21] = read-out: pLC50 (the source's name) (converted)

## CC(C)[C@@]12C[C@@H](NC(=O)CO)[C@@](C)(O1)[C@@H]1CC[C@@H](C)[C@H]1[C@@H]2OC(=O)/C=C/C1CCCCC1
A498
  growth at 10 µM: 41%
SR
  growth at 10 µM: 93.2%
[1]
  growth at 10 µM: 98.2%
[2]
  GI50: > 44.7 µM
[2]; [21]
  CC50: > 44.7 µM
[2]; read-out: pTGI (converted)
  TGI: > 44.7 µM
[3]
  growth at 10 µM: 95.4%
[4]
  GI50: > 44.7 µM
[4]; [21]
  CC50: > 44.7 µM
[4]; read-out: pTGI (converted)
  TGI: > 44.7 µM
SK-MEL-2
  growth at 10 µM: 99.2%
[5]
  growth at 10 µM: 107%
[6]
  growth at 10 µM: 109%
[7]
  growth at 10 µM: 120%
786-0
  GI50: > 44.7 µM
  LC50: > 44.7 µM
786-0; read-out: pTGI (converted)
  TGI: > 44.7 µM
HT-29 [8]
  growth at 10 µM: 97.4%
HT-29 [9]
  GI50: > 44.7 µM
  LC50: > 44.7 µM
HT-29 [9]; read-out: pTGI (converted)
  TGI: > 44.7 µM
NCI/ADR-RES
  growth at 10 µM: 94.8%
ACHN [10]
  GI50: 17 µM
  LC50 (concentration killing 50% of cells): > 44.7 µM
ACHN [10]; read-out: pTGI (converted)
  TGI: > 44.7 µM
A549
  GI50: > 44.7 µM
  LC50: > 44.7 µM
A549; read-out: pTGI (converted)
  TGI: > 44.7 µM
[11]
  GI50: > 44.7 µM
  LC50: > 44.7 µM
[11]; read-out: pTGI (converted)
  TGI: > 44.7 µM
[12]
  GI50: > 44.7 µM
[12]; [21]
  CC50: > 44.7 µM
[12]; read-out: pTGI (converted)
  TGI: > 44.7 µM
MDA-MB-468
  growth at 10 µM: 97.5%
[13]
  GI50: > 44.7 µM
  LC50: > 44.7 µM
[13]; read-out: pTGI (converted)
  TGI: > 44.7 µM
[14]
  growth at 10 µM: 113%
KM12
  GI50: > 44.7 µM
  LC50: > 44.7 µM
KM12; read-out: pTGI (converted)
  TGI: > 44.7 µM
[15]
  growth at 10 µM: 108%
K562
  growth at 10 µM: 96.5%
[16]
  growth at 10 µM: 111%
ACHN [17]
  growth at 10 µM: 99.9%
NCI-H460
  GI50: > 44.7 µM
NCI-H460; [21]
  CC50: > 44.7 µM
NCI-H460; read-out: pTGI (converted)
  TGI: > 44.7 µM
[18]
  growth at 10 µM: 116%

## CC(C)[C@@]12C[C@@H](NC(=O)CF)[C@@](C)(O1)[C@@H]1CC[C@@H](C)[C@H]1[C@@H]2OC(=O)/C=C/c1ccccc1
A498
  growth at 10 µM: 83%
[19]
  growth at 10 µM: 107%
SR
  growth at 10 µM: 85.5%
[1]
  growth at 10 µM: 105%
SK-MEL-2
  growth at 10 µM: 117%
[5]
  growth at 10 µM: 107%
[6]
  growth at 10 µM: 111%
[7]
  growth at 10 µM: 75.8%
HT-29 [8]
  growth at 10 µM: 109%
NCI/ADR-RES
  growth at 10 µM: 98.5%
[20]
  growth at 10 µM: 102%
[14]
  growth at 10 µM: 103%
[15]
  growth at 10 µM: 90.8%
K562
  growth at 10 µM: 106%
[16]
  growth at 10 µM: 105%
ACHN [17]
  growth at 10 µM: 105%
[18]
  growth at 10 µM: 115%
